Laboratory results: ChEMBL document CHEMBL4270599, “Synthesis of a 3'-C-ethynyl-β-d-ribofuranose purine nucleoside library: Discovery of C7-deazapurine analogs as potent antiproliferative nucleosides” (Eur J Med Chem, 2018)

Tests used:
CCRF-CEM = assay: Antiproliferative activity against human CEM cells after 72 hrs by Coulter counter method; assay type: functional, cell-based
Outline: (§1)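 Cell count assay in 96-well microtiter plates; (5–7.5) × 10⁴ tumor cells per well plus test compound. Cells proliferated at 37 °C in humidified CO₂-controlled atmosphere, 48 h for murine leukemia L1210, 72 h for human lymphocytic CEM and cervix carcinoma HeLa. Counted by Coulter counter; IC₅₀ is the concentration that inhibits proliferation by 50%.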

HeLa = assay: Antiproliferative activity against human HeLa cells after 72 hrs by Coulter counter method; assay type: functional, cell-based; outline: as §1
HOP-62 = assay: Cytotoxicity against human HOP62 cells after 48 hrs by SRB assay; assay type: functional; conditions: HOP-62, 48 h
COLO 205 = assay: Cytotoxicity against human COLO205 cells after 48 hrs by SRB assay; assay type: functional; conditions: COLO 205, 48 h
SF-295 = assay: Cytotoxicity against human SF295 cells after 48 hrs by SRB assay; assay type: functional; conditions: SF-295, 48 h
SNB-19 = assay: Cytotoxicity against human SNB19 cells after 48 hrs by SRB assay; assay type: functional; conditions: SNB-19, 48 h
M14 [1] = assay: Cytotoxicity against human M14 cells after 48 hrs by SRB assay; assay type: functional; conditions: M14, 48 h
MDA-MB-435 = assay: Cytotoxicity against human MDA-MB-435 cells after 48 hrs by SRB assay; assay type: functional; conditions: MDA-MB-435, 48 h
SK-MEL-5 = assay: Cytotoxicity against human SK-MEL-5 cells after 48 hrs by SRB assay; assay type: functional; conditions: SK-MEL-5, 48 h
OVCAR-8 = assay: Cytotoxicity against human OVCAR8 cells after 48 hrs by SRB assay; assay type: functional; conditions: OVCAR-8, 48 h
SK-OV-3 = assay: Cytotoxicity against human SKOV3 cells after 48 hrs by SRB assay; assay type: functional; conditions: SK-OV-3, 48 h
ACHN = assay: Cytotoxicity against human ACHN cells after 48 hrs by SRB assay; assay type: functional
T47D = assay: Cytotoxicity against human T47D cells after 48 hrs by SRB assay; assay type: functional
A549 = assay: Growth inhibition of human A549/ATCC cells assessed as cell growth at 10^-8 M incubated for 48 hrs by sulforhodamine B assay relative to control; assay type: functional; conditions: A549, 48 h, read-out: Activity
NCI-H226 [2] = assay: Growth inhibition of human NCI-H226 cells assessed as cell growth at 10^-8 M incubated for 48 hrs by sulforhodamine B assay relative to control; assay type: functional; conditions: NCI-H226, 48 h, read-out: Activity
U-251 = assay: Growth inhibition of human U251 cells assessed as cell growth at 10^-8 M incubated for 48 hrs by sulforhodamine B assay relative to control; assay type: functional; conditions: U-251, 48 h, read-out: Activity
RPMI-8226 = assay: Growth inhibition of human RPMI8226 cells assessed as cell growth at 10^-7 M incubated for 48 hrs by sulforhodamine B assay relative to control; assay type: functional; conditions: RPMI-8226, 48 h, read-out: Activity
NCI-H226 [3] = assay: Growth inhibition of human NCI-H226 cells assessed as cell growth at 10^-7 M incubated for 48 hrs by sulforhodamine B assay relative to control; assay type: functional; conditions: NCI-H226, 48 h, read-out: Activity
HT-29 = assay: Growth inhibition of human HT-29 cells assessed as cell growth at 10^-7 M incubated for 48 hrs by sulforhodamine B assay relative to control; assay type: functional; conditions: HT-29, 48 h, read-out: Activity
SF-539 [4] = assay: Growth inhibition of human SF539 cells assessed as cell growth at 10^-7 M incubated for 48 hrs by sulforhodamine B assay relative to control; assay type: functional; conditions: SF-539, 48 h, read-out: Activity
M14 [5] = assay: Growth inhibition of human M14 cells assessed as cell growth at 10^-7 M incubated for 48 hrs by sulforhodamine B assay relative to control; assay type: functional; conditions: M14, 48 h, read-out: Activity
OVCAR-3 = assay: Growth inhibition of human OVCAR3 cells assessed as cell growth at 10^-7 M incubated for 48 hrs by sulforhodamine B assay relative to control; assay type: functional; conditions: OVCAR-3, 48 h, read-out: Activity
MOLT-4 = assay: Growth inhibition of human MOLT4 cells assessed as cell growth at 10^-6 M incubated for 48 hrs by sulforhodamine B assay relative to control; assay type: functional; conditions: MOLT-4, 48 h, read-out: Activity
HOP-92 = assay: Growth inhibition of human HOP92 cells assessed as cell growth at 10^-6 M incubated for 48 hrs by sulforhodamine B assay relative to control; assay type: functional; conditions: HOP-92, 48 h, read-out: Activity
SF-268 = assay: Growth inhibition of human SF268 cells assessed as cell growth at 10^-6 M incubated for 48 hrs by sulforhodamine B assay relative to control; assay type: functional; conditions: SF-268, 48 h, read-out: Activity
SF-539 [6] = assay: Growth inhibition of human SF539 cells assessed as cell growth at 10^-6 M incubated for 48 hrs by sulforhodamine B assay relative to control; assay type: functional; conditions: SF-539, 48 h, read-out: Activity
PC-3 = assay: Growth inhibition of human PC3 cells assessed as cell growth at 10^-6 M incubated for 48 hrs by sulforhodamine B assay relative to control; assay type: functional; conditions: PC-3, 48 h, read-out: Activity
MCF7 = assay: Growth inhibition of human MCF7 cells assessed as cell growth at 10^-6 M incubated for 48 hrs by sulforhodamine B assay relative to control; assay type: functional; conditions: MCF7, 48 h, read-out: Activity
KM12 = assay: Growth inhibition of human KM12 cells assessed as cell growth at 10^-5 M incubated for 48 hrs by sulforhodamine B assay relative to control; assay type: functional; conditions: KM12, 48 h, read-out: Activity
[7] = read-out: pLC50 (the source's name) (converted)
[8] = read-out: LC50 (the source's name)

SMILES: C#C[C@@]1(O)[C@@H](CO)O[C@@H](n2cc(Cl)c3c(N)ncnc32)[C@@H]1O
- IC50 (CCRF-CEM): 12 nM
- IC50 (HeLa): 51 nM
- GI50 (HOP-62; read-out: GI50): 216 to 299 nM
- TGI (HOP-62; read-out: TGI): 1160 to 3350 nM
- CC50 (HOP-62; [7]): > 100000 nM
- GI50 (COLO 205; read-out: GI50): 71.2 to 157 nM
- CC50 (COLO 205; [8]): 10000 to 40400 nM
- TGI (COLO 205; read-out: TGI): 276 to 521 nM
- GI50 (SF-295; read-out: GI50): 202 to 298 nM
- CC50 (SF-295; [8]): > 100000 nM
- TGI (SF-295; read-out: TGI): 1900 to 3200 nM
- GI50 (SNB-19; read-out: GI50): 21 to 204 nM
- TGI (SNB-19; read-out: TGI): 294 nM
- CC50 (SNB-19; [7]): > 100000 nM
- TGI (SNB-19; read-out: pTGI (converted)): 295 nM
- GI50 (M14 [1]; read-out: GI50): 157 to 200 nM
- CC50 (M14 [1]; [8]): > 100000 nM
- TGI (M14 [1]; read-out: TGI): 520 to 659 nM
- GI50 (MDA-MB-435; read-out: GI50): 132 to 208 nM
- CC50 (MDA-MB-435; [8]): 4670 to 100000 nM
- TGI (MDA-MB-435; read-out: TGI): 520 to 10200 nM
- GI50 (SK-MEL-5; read-out: GI50): 109 to 140 nM
- TGI (SK-MEL-5; read-out: TGI): 268 to 343 nM
- GI50 (OVCAR-8; read-out: GI50): 10.2 to 33.6 nM
- CC50 (OVCAR-8; [8]): > 100000 nM
- TGI (OVCAR-8; read-out: TGI): 730 to 1480 nM
- GI50 (SK-OV-3; read-out: GI50): 119 to 171 nM
- CC50 (SK-OV-3; [8]): > 100000 nM
- TGI (SK-OV-3; read-out: TGI): 467 to 573 nM
- GI50 (ACHN): 219 nM
- CC50 (ACHN; [7]): > 100000 nM
- GI50 (T47D; read-out: GI50): 33.6 to 98 nM
- CC50 (T47D; [8]): > 100000 nM
- TGI (T47D; read-out: TGI): 428 to 559 nM
- growth at 0.01 µM (A549): 98 to 105%
- growth at 0.01 µM (NCI-H226 [2]): 99 to 108%
- growth at 0.01 µM (U-251): 47 to 66%
- growth at 0.1 µM (RPMI-8226): 64 to 65%
- growth at 0.1 µM (NCI-H226 [3]): 102 to 108%
- growth at 0.1 µM (HT-29): 18 to 38%
- growth at 0.1 µM (SF-539 [4]): 90 to 98%
- growth at 0.1 µM (M14 [5]): 69 to 79%
- growth at 0.1 µM (OVCAR-3): 74 to 77%
- growth at 1 µM (MOLT-4): 2%
- growth at 1 µM (HOP-92): 27 to 31%
- growth at 1 µM (SF-268): 23 to 24%
- growth at 1 µM (SF-539 [6]): 6 to 10%
- growth at 1 µM (PC-3): 9 to 11%
- growth at 1 µM (MCF7): 1 to 4%
- growth at 10 µM (KM12): 5 to 9%
